# ChEMBL document CHEMBL1122651, “5-Aryl-3-azabicyclo[3.2.0]heptan-6-one ketals, compounds with morphine-like analgesic activity” (J Med Chem, 1984)
# Columns and labels:
# Rattus norvegicus [1] = test: Analgesic activity of intraperitoneally administered compound was determined by the inflamed rat-paw reversal of abnormal (three-legged) gait; assay type: functional; details: ip
# Summary of the method: (§1)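 Rats with an inflamed paw and abnormal three-legged gait, dosed with compound or vehicle. Reversal of the abnormal gait is scored. A reduction of abnormal gait of at least 50% counts as a positive analgesic response. ED50 and 95% confidence limits by Finney's linear arc sine transformation.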
# Rattus norvegicus [2] = species on record: Rattus norvegicus; test: (§2) Concentration of drug required to inhibit the stereospecific binding of [3H]naloxone (5 nM) to homogenates of rat brain minus cerebellum in the presence of 100 mM NaCl; assay type: functional
# Summary of the method: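 Displacement of [3H]naloxone (5 nM) from stereospecific sites in rat brain homogenate (minus cerebellum), run with 100 mM NaCl added. Eight displacing ligand concentrations, each analysis in triplicate. Value is the drug concentration giving 50% inhibition of binding.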
# Rattus norvegicus [3] = species on record: Rattus norvegicus; test: Concentration of drug required to inhibit the stereospecific binding of [3H]-naloxone (5 nM) to homogenates of rat brain minus cerebellum in the absence of 100 mM NaCl; assay type: functional, organism-based
# Rattus norvegicus [4] = species on record: Rattus norvegicus; details: Brain, at 25 µM
# Rattus norvegicus [5] = test: Analgesic activity of intraperitoneally administered compound was determined by the inflamed rat-paw reversal of abnormal (three-legged) gait; 4/4 Active; assay type: functional; details: ip; summary of the method: as §1
# Rattus norvegicus [6] = species on record: Rattus norvegicus; test: Ability to displace [3H]naloxone binding from homogenates of rat brain minus cerebellum at the concentration of 0.78 uM
# Summary of the method: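 Competition binding of [3H]naloxone to rat brain homogenate with cerebellum removed. Pert–Snyder procedure as modified by Ong et al. Percent inhibition of stereospecific binding read at a single drug concentration of 0.78 μM.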
# Rattus norvegicus [7] = test: Analgesic activity of intraperitoneally administered compound was determined by the inflamed rat-paw reversal of abnormal (three-legged) gait; R (reject) highest dose tested inactive; assay type: functional; details: ip; summary of the method: as §1
# Rattus norvegicus [8] = species on record: Rattus norvegicus; details: Brain, at 0.78 µM
# Rattus norvegicus [9] = test: Analgesic activity of intraperitoneally administered compound was determined by the inflamed rat-paw reversal of abnormal (three-legged) gait; 8/10 Active; assay type: functional; details: ip; summary of the method: as §1
# Rattus norvegicus [10] = test: Analgesic activity of perorally administered compound was determined by the inflamed rat-paw reversal of abnormal (three-legged) gait; assay type: functional; details: po; summary of the method: as §1
# Rattus norvegicus [11] = species on record: Rattus norvegicus; test: animal or person; details: po
# Rattus norvegicus [12] = test: Analgesic activity of subcutaneously administered compound was determined by the inflamed rat-paw reversal of abnormal (three-legged) gait; 0.06-2.0; details: sc
# Rattus norvegicus [13] = species on record: Rattus norvegicus; test: as §2
SMILES,IC50 (Rattus norvegicus [2]),IC50 (Rattus norvegicus [3]),inhibition (Rattus norvegicus [4]),other results
COc1cccc(C23CNCC2CC3(OC)OC)c1 (stereo not drawn),,,,ED50 (Rattus norvegicus [1]): > 25 mg/kg
C=CCN1CC[C@]23CCCC[C@H]2[C@H]1Cc1ccc(O)cc13 [LEVALLORPHAN],34 nM,9 nM,,
COC1(OC)CC2CN(C)CC21c1ccccc1 (stereo not drawn),,,62%,ED50 (Rattus norvegicus [5]): < 25 mg/kg; inhibition (Rattus norvegicus [6]): 13%
COc1cccc(C23CN(C)CC2CC3=O)c1 (stereo not drawn),,,22%,ED50 (Rattus norvegicus [7]): 25 mg/kg; inhibition (Rattus norvegicus [8]): 12%
COc1cccc(C23CN(C)CC2CC32OCC(C)(C)CO2)c1.O=C(O)/C=C/C(=O)O (stereo not drawn),,,,ED50 (Rattus norvegicus [9]): < 25 mg/kg
COC1(OC)CC2CN(C)CC21c1cccc(O)c1 (stereo not drawn),579 nM,61 nM,99%,inhibition (Rattus norvegicus [8]): 85%; ED50 (Rattus norvegicus [1]): ~3 mg/kg
COC1(OC)CC2CN(C)CC21c1ccc(C)cc1 (stereo not drawn),,,62%,ED50 (Rattus norvegicus [7]): 25 mg/kg; inhibition (Rattus norvegicus [6]): 11%
COc1ccc2c3c1O[C@H]1[C@@H](O)C=C[C@H]4[C@@H](C2)N(C)CC[C@@]341 [CODEINE],22000 nM,2600 nM,,
COc1cccc(C23CN(C)CC2CC3(OC)OC)c1 (stereo not drawn),62500 nM,9920 nM,61%,ED50 (Rattus norvegicus [10]): 4 mg/kg; inhibition (Rattus norvegicus [6]): 7%
CN1CC[C@]23c4c5ccc(O)c4O[C@H]2[C@@H](O)C=C[C@H]3[C@H]1C5.CN1CC[C@]23c4c5ccc(O)c4O[C@H]2[C@@H](O)C=C[C@H]3[C@H]1C5.O=S(=O)(O)O,,74 nM,100%,ED50 (Rattus norvegicus [11]): 35 mg/kg; ED50 (Rattus norvegicus [12]): 0.4 mg/kg; inhibition (Rattus norvegicus [8]): 97%; IC50 (Rattus norvegicus [13]): 380 nM
C=CCN1CC[C@]23c4c5ccc(O)c4O[C@H]2C(=O)CC[C@@]3(O)[C@H]1C5 [NALOXONE],42 nM,46 nM,,
